Assay results as given in publication PMC3314378 (Journal of Medicinal Chemistry, 2011).

Experiments:
[1] = test system: 8-Br-cAMP-induced renal cyst growth in E13.5 embryonic kidneys; conditions: read-out: IC50 for inhibition of cyst growth; embryonic kidney culture; cited from earlier work
[2] = In vitro metabolic stability in hepatic microsomes; type: in vitro ADME, rat; conditions: for metabolic stability in hepatic microsomes: presence of NADPH
Outline: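 Test compound (5 μM) incubated at 37 °C for specified times with rat liver microsomes (1 mg protein/ml) in 100 mM potassium phosphate buffer with NADPH 0 or 1 mM. Chilled, extracted with ice-cold ethyl acetate, dried under nitrogen, redissolved in acetonitrile:water 3:1 with 0.1% formic acid. Analysed by reverse-phase C18 LC (5–95% acetonitrile gradient, 16 min) and electrospray MS, scanning 150–1500 Da.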

[3] = target: human wildtype CFTR (Homo sapiens, UniProt P13569); experiment: Fluorescence plate-reader assay of CFTR-mediated iodide influx; type: cell-based
Outline: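 FRT cells co-expressing human wild-type CFTR and YFP-H148Q were plated at 20,000 cells/well in Coon's modified F12 with 10% FBS and assayed 48 h later. After PBS washes, test compound was added for 45 min, then forskolin/IBMX/apigenin cocktail for 15 min. Fluorescence was read 2 s baseline, then 10 s after adding PBS with iodide replacing 137 mM chloride. Initial iodide influx rate by non-linear regression; n=4, S.E.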

[4] = test system: 8-Br-cAMP-induced renal cyst growth in E13.5 embryonic kidneys; experiment: Embryonic kidney organ culture model of PKD; parameters: species or system mouse
Outline: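 Mouse E13.5 metanephroi on porous culture inserts in DMEM/Ham's F-12 with L-glutamine, HEPES, insulin, transferrin, selenium, prostaglandin E, T3 and antibiotics. Kept at 37 °C in humidified CO2 for up to 8 days. Medium with 100 μM 8-Br-cAMP, with or without test compound (0, 0.1 or 1 μM), replaced every 12 h. Kidneys photographed by transmitted light at 520 nm; percentage cyst area = total cyst area / total kidney area.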

[5] = target: CFTR (Homo sapiens, UniProt P13569); experiment: Short-circuit current analysis of CFTR inhibition in CFTR-expressing FRT cells; type: cell-based
Outline: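 Ussing chamber short-circuit current on CFTR-expressing FRT cell inserts under voltage clamp. Apical buffer 75 mM NaCl + 75 mM Na gluconate, basolateral 150 mM NaCl, pH 7.3, giving a transepithelial chloride gradient. Basolateral membrane permeabilized with 250 μg/mL amphotericin B. CFTR activated with forskolin (20 μM), then serial additions of increasing test compound concentrations, with current recorded continuously.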

Chain of human wildtype CFTR (P13569 whole entry): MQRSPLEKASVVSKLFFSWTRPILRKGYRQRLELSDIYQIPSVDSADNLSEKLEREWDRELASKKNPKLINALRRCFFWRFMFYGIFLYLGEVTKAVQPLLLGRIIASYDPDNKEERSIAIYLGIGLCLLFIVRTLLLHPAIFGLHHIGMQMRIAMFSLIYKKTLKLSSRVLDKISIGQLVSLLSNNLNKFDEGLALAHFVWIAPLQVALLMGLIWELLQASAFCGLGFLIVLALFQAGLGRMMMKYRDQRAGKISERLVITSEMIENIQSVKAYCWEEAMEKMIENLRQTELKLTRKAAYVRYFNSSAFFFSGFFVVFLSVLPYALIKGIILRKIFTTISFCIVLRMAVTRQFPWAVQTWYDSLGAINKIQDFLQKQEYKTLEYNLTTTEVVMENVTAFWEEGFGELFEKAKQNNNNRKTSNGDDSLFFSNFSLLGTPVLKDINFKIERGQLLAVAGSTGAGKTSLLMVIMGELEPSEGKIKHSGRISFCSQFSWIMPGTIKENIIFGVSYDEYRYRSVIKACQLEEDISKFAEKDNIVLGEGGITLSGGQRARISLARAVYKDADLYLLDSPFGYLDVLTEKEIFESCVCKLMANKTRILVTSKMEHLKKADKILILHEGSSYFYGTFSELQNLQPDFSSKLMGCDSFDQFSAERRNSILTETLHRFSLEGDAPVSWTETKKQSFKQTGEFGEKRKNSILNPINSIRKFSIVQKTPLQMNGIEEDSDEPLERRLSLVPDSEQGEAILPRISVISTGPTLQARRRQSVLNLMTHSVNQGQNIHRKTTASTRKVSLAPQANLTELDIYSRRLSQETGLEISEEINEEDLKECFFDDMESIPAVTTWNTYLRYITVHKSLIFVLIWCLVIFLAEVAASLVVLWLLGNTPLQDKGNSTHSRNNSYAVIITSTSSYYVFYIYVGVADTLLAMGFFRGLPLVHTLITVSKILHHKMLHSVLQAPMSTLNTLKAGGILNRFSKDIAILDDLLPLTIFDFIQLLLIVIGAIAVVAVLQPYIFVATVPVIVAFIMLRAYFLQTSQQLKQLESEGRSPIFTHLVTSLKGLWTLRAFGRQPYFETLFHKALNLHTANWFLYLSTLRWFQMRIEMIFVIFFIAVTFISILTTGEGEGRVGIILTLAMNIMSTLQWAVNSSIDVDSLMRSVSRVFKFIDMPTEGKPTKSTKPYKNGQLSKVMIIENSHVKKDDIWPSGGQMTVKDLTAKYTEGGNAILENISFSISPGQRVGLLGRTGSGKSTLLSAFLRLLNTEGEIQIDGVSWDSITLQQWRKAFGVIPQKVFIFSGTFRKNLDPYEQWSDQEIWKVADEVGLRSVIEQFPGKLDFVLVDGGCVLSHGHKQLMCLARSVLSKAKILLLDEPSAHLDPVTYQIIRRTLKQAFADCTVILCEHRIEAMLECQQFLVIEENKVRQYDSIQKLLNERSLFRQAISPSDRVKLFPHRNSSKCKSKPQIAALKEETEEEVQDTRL
Chain of CFTR (P13569 whole entry): as above

**Q.** What does the source list for `Cc1ccc(C2Nc3ccccc3-n3c(-c4ccccc4)c4c(=O)n(C)c(=O)n(C)c4c32)o1` (stereo not drawn) [Compound 8, 7,9-Dimethyl-11-phenyl-6-(5-methylfuran-2-yl)-5,6-dihydro-pyrimido-[4',5'-3,4]pyrrolo[1,2-a]quinoxaline-8,10-(7H,9H)-dione]?
**A.** IC50 [1]: > 500 nM; loss in hepatic microsomes in the absence of NADPH ([2]; absence of NADPH (data not shown)): No loss; metabolic stability in hepatic microsomes [2]: poor metabolic stability

**Q.** For `Cc1ccc(C2c3c4c(c(-c5ccccc5)n3-c3ccccc3N2C)c(=O)n(C)c(=O)n4C)o1` (stereo not drawn) [Compound 13], which “CFTR inhibition activity” value [3] is on record?
**A.** weakly active

**Q.** Which “metabolic stability in hepatic microsomes” value [2] does the source give for `Cn1c(=O)c2c(-c3ccccc3)n3c(c2n(C)c1=O)C(c1ccc(Br)o1)Oc1ccccc1-3` (stereo not drawn) [Compound 31] here?
**A.** better stability than 8

**Q.** With `Cn1c(=O)c2c(-c3ccccc3)n3c(c2n(C)c1=O)C(c1ccc(Br)o1)Nc1ccccc1-3` (stereo not drawn) [Compound 18] as the compound, how does the “metabolic stability in hepatic microsomes” value [2] read?
**A.** substantially more stable than 8

**Q.** With `CCOC(=O)c1ccc2c(c1)-n1c(-c3ccccc3)c3c(=O)n(C)c(=O)n(C)c3c1C(c1ccc(Br)o1)O2` (stereo not drawn) [Compound 40, Ethyl 6-(5-Bromofuran-2-yl)-7,9-dimethyl-8,10-dioxo-11-phenyl-7,8,9,10-tetrahydro-6H-benzo[b]pyrimido [4',5':3,4]pyrrolo[1,2-d][1,4]oxazine-2-carboxylate] as the compound, how does the “CFTR inhibition activity” value [3] read?
**A.** strongly inhibited CFTR

**Q.** What does the source list for `Cn1c(=O)c2c(-c3ccccc3)n3c(c2n(C)c1=O)C(c1ccc(Br)o1)Oc1ccc(C(=O)O)cc1-3` (stereo not drawn) [Compound 42, 6-(5-Bromofuran-2-yl)-7,9-dimethyl-8,10-dioxo-11-phenyl-7,8,9,10-tetrahydro-6H-benzo[b]pyrimido [4',5':3,4]pyrrolo [1,2-d][1,4]oxazine-2-carboxylic acid]?
**A.** improvement of potency for inhibition of renal cystogenesis ex vivo over 8 [4]: > 5 fold; extent of CFTR inhibition [5]: fully inhibited CFTR; improvement of metabolic stability compared to 8 ([2]; hepatic microsomes): > 10 fold; metabolic stability in hepatic microsomes [2]: excellent stability

**Q.** Which “metabolic stability in hepatic microsomes” value [2] does the source give for `Cn1c(=O)c2c(-c3ccccc3)n3c(c2n(C)c1=O)C(c1ccc(Br)o1)Oc1ccc([N+](=O)[O-])cc1-3` (stereo not drawn) [Compound 36] here?
**A.** excellent metabolic stability
